The target in data set [1] is T1, Cathepsin K (Homo sapiens, UniProt P43235).
T1 sequence (P43235 whole entry): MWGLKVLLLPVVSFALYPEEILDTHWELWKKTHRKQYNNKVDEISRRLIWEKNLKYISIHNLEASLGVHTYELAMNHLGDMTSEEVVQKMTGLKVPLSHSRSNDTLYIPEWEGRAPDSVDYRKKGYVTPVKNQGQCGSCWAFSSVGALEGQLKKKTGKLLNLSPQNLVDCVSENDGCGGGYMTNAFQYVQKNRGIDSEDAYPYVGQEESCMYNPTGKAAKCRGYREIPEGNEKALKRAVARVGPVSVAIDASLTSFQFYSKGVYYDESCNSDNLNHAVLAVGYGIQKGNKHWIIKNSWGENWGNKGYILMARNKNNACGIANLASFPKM
As to the kind of experiment: Inhibition of human recombinant CatK assessed as suppression of enzyme-mediated Z-Phe-Arg-AMC cleavage incubated for 1 hrs by QFRET assay.

The next data set has as its target Procathepsin L (Homo sapiens, UniProt P07711). As to the kind of experiment: Inhibition of human recombinant CatL assessed as suppression of enzyme-mediated Z-Phe-Arg-AMC cleavage by QFRET assay. In a few lines:
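Recombinant human Cat L at 0.1 nM final was preincubated with compound for 30 min, then Z-Phe-Arg-AMC (10 μM final) was added. QFRET cleavage was run 1 h at room temperature and stopped with acetic acid. Fluorescence read at ex 360/em 425 nm; IC50 by variable-slope nonlinear regression.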

For the next data set, the target named is Cathepsin S (Homo sapiens, UniProt P25774). In words: Inhibition of human recombinant CatS assessed as suppression of enzyme-mediated Z-Val-Val-Arg-AMC cleavage by QFRET assay. In a few lines:
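Recombinant human Cat S at 0.5 nM final was preincubated with compound for 30 min at room temperature. Z-Val-Val-Arg-AMC (100 μM final) was added in potassium phosphate buffer, pH 6.4, incubated 1 h, then stopped with acetic acid. AMC fluorescence read at ex 360/em 425 nm; IC50 by nonlinear regression.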

The target of the next data set is Cathepsin B (Homo sapiens, UniProt P07858). In words: Inhibition of human recombinant CatB assessed as suppression of enzyme-mediated Z-Arg-Arg-AMC cleavage by QFRET assay. A digest of the protocol:
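Recombinant human Cat B at 0.5 nM final was preincubated with compound for 30 min at room temperature. Z-Arg-Arg-AMC (100 μM final) was added in potassium phosphate buffer, pH 6.4, incubated 1 h, then stopped with acetic acid. Fluorescence read at ex 360/em 425 nm with background correction; IC50 by nonlinear regression.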

Data set [2] concerns the target T2, Cathepsin K (Canis lupus familiaris, UniProt Q3ZKN1).
T2 sequence (Q3ZKN1 whole entry): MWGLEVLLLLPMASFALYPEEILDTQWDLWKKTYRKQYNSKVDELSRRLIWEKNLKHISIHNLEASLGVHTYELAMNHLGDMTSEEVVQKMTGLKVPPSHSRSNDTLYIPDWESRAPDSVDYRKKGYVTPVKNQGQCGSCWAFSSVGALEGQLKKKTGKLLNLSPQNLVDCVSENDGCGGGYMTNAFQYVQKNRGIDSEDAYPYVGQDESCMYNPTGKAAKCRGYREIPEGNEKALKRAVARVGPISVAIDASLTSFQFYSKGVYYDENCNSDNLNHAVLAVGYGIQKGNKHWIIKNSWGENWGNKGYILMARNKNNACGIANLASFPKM
As to the kind of experiment: Inhibition of dog recombinant CatK assessed as suppression of enzyme-mediated Z-Phe-Arg-AMC cleavage by QFRET assay. In a few lines:
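Recombinant dog Cat K at 0.5 nM final was preincubated with compound for 30 min at room temperature. Z-Phe-Arg-AMC (15 μM final) was added in sodium acetate buffer, pH 5.5, and incubated 1 h at room temperature in the dark, then stopped with 7.5% acetic acid. Fluorescence read at ex 360/em 425 nm; IC50 by nonlinear regression.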

A short description of data set [3]: Lipophilicity, log D of the compound at pH 7.4. Particulars: buffer.
Data set [4] in a line: Intrinsic clearance in dog hepatocytes assessed as metabolic turnover measured per 10^6 cells.
Data set [5] is described as follows: Volume of distribution at steady state in Alderley Park Han Wistar rat at 2.0 mg/kg, po and 2.0 mg/kg, iv administered as single dose. Particulars: in vivo, read-out: Vdss. The data set is classed as ADME, organism-based. A digest of the protocol: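 Male Alderley Park Han Wistar rats, fed. Given single iv dose of 2.0 mg/kg as a solution in 40% DMA/water and single po dose of 2.0 mg/kg as a suspension in 5% DMSO/95% HPMC/TWEEN. At least two experiments, each with two animals.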

Data set [6] in a line: Volume of distribution at steady state in Beagle dog at 1.0 mg/kg, po and 1.0 mg/kg, iv administered as single dose. It counts as ADME, organism-based, Canis lupus familiaris. Particulars: in vivo, read-out: Vdss. A digest of the protocol:
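Beagle dogs, fasted. Given single iv dose of 1.0 mg/kg as a solution in 10% DMSO/90% Sorensons and single po dose of 1.0 mg/kg as a suspension in 5% DMSO/95% HPMC/TWEEN. At least two experiments, each with two animals.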

Data set [7] in a line: Half life in Alderley Park Han Wistar rat at 2.0 mg/kg, iv administered as single dose. Particulars: in vivo.
Data set [8] in a line: Half life in Beagle dog at 1.0 mg/kg, iv administered as single dose. To be noted: in vivo.
Data set [9] in a line: Oral bioavailability in Alderley Park Han Wistar rat at 2.0 mg/kg administered as single dose. It counts as ADME, organism-based. Particulars: in vivo. In a few lines: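 Fed male Alderley Park Han Wistar rats dosed po at 2.0 mg/kg as a suspension in 5% DMSO/95% HPMC/TWEEN; iv reference dose 2.0 mg/kg in 40% DMA/water. Single doses, at least two experiments of two animals each.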

In a further data set the test system is Canis familiaris. In words: In-vivo inhibition of CatK in orally dosed Alderley Park Beagle dog assessed as reduction in CTX-1 level at 0.1 to 2 mg/kg, po qd by ELISA. The data set is classed as functional, organism-based. To be noted: Canis lupus familiaris. A digest of the protocol: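 Male Alderley Park Beagles (12−14 months, 14−17 kg) gavaged at 0.1, 0.3 or 2.0 mg/kg in 5% DMSO + 95% HPMC/Tween, 5 mL/kg, with dosing started at the same time of day. Jugular blood was clotted ≥1 h at room temperature and serum spun down. Serum CTX-1 was measured by CrossLaps ELISA; points are mean n = 2.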
A general note: ELISA stands for enzyme-linked immunosorbent assay.

Data set [10] is described as follows: Fraction unbound in human serum. It counts as ADME, cell-free. A digest of the protocol:
(§1)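 Serum or plasma protein binding reported as percentage free. Each value is the mean of at least n = 2 experiments.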

Data set [11] can be described thus: Intrinsic clearance in human hepatocytes assessed as metabolic turnover measured per 10^6 cells.
Data set [12] can be described thus: Intrinsic clearance in human liver microsomes assessed as metabolic turnover.
The nature of data set [13]: Fraction unbound in dog serum. The data set is classed as ADME, cell-free, Canis lupus familiaris. In a few lines:
as §1

The nature of data set [14]: Fraction unbound in rat serum. It counts as ADME, cell-free. In a few lines:
as §1

The nature of data set [15]: Intrinsic clearance in rat liver microsomes assessed as metabolic turnover. (Microsomes from liver hold many membrane-bound enzymes, among them those of drug oxidation.)
Data set [16] in a line: in vivo. To be noted: Alderley Park Han Wistar, rat, plasma, iv, 2 mg/kg.
Data set [17] can be described thus: in vivo. To be noted: Beagle, dog, plasma, iv, 1 mg/kg.
The nature of data set [18]: Oral bioavailability in Beagle dog at 1.0 mg/kg administered as single dose. Particulars: in vivo.

Each structure is given as a SMILES string. Activity calls are given as the source filed them. No cut-off for these calls is given here.

Procathepsin L, sequence (P07711 whole entry): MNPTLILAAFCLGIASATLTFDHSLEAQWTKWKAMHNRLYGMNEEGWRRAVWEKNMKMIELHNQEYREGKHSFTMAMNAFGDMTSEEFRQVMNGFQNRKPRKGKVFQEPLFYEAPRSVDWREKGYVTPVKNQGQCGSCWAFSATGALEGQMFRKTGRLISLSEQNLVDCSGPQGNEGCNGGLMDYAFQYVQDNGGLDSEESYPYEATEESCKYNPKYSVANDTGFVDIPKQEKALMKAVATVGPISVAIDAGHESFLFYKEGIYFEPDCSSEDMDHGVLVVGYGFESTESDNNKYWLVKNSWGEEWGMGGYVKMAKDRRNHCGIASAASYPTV
Cathepsin S, sequence (P25774 whole entry): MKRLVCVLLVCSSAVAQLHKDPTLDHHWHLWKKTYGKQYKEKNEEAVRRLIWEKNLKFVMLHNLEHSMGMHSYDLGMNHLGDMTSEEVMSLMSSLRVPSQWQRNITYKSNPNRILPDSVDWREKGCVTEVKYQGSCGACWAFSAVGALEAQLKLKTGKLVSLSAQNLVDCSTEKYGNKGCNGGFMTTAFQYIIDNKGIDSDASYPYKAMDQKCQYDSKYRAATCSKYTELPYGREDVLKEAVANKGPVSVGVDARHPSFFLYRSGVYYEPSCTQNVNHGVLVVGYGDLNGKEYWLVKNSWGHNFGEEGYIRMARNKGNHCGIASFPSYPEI

As usually defined, the IC50 is the point on the concentration scale where inhibition reaches its midpoint. In general, logD refers to lipophilicity at a set pH, counting ionised and neutral species. Read a low logD as a more hydrophilic compound. The term hepatocyte CLint denotes a measure of how fast metabolising enzymes remove a compound, apart from limits set by blood flow. In general, half-life refers to the time in which the quantity being followed falls by half. A high value points to slow decline. By bioavailability is commonly meant the share of a dose that reaches the circulation, judged against a reference dose that is usually intravenous. Read a high bioavailability as good availability. Broadly, the fraction unbound is free concentration divided by total concentration. Lower therefore signals little free substance. What is called microsomal CLint is the rate of metabolic loss divided by the concentration. For orientation: clearance means the rate of elimination divided by the concentration. Higher therefore signals efficient removal. In the case of `COc1cccc2c3c([nH]c12)CCN(C(=O)[C@@H]1CCCC[C@H]1C(=O)NC1(C#N)CC1)C3`, the half-maximal inhibitory concentration (IC50) is less than 1 nM at Cathepsin K [1]; “Not Active” on Procathepsin L; greater than 4000 nM at Cathepsin S; greater than 2900 nM on Cathepsin B; 0.8 nM on Cathepsin K [2]. The logD in data set [3] came out at 2.7. In addition, the hepatocyte CLint in [4] was 2.5 µL/min/1e6 cells; in data set [11], 5.3 µL/min/1e6 cells. The Vd is 2.3 L/kg in [5] and 1.7 L/kg in data set [6]. Moreover, the half-life in data set [7] is 1 h; in [8], 1.5 h. Moreover, the bioavailability in data set [9] turned out to be 28%; in data set [18], 65%. In addition, the inhibition result in the data set on Canis familiaris was “Active”. The unbound share (fraction unbound) in [10] turned out to be 0.17; in data set [13] it was 0.22; in data set [14] it was 0.17. Moreover, the microsomal CLint in data set [12] worked out at 16 µL/min/mg; in data set [15], 67 µL/min/mg. Besides, the clearance in the data set “in vivo [16]” amounted to 53 mL/min/kg; in the data set “in vivo [17]”, 10 mL/min/kg.
